# In ChEMBL document CHEMBL1138753, “Synthesis and biological activity of analogues of the antimicrotubule agent N,beta,beta-trimethyl-L-phenylalanyl-N(1)-[(1S,2E)-3-carboxy-1-isopropylbut-2-enyl]- N(1),3-dimethyl-L-valinamide (HTI-286)” (J Med Chem, 2004):
# How the values were obtained:
# [1] = molecular target: T1, Tubulin beta-1 chain (Homo sapiens, UniProt Q9H4B7); experiment: Percent inhibition of tubulin polymerization at 0.3 uM concentration; assay type: functional
# [2] = Concentration required to inhibit tumor cell growth in KB-3-1 cells; assay type: functional, cell-based, Homo sapiens; settings: Homo sapiens, KB 3-1
# Procedure, shortened: (§1)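 Cytotoxicity was measured in paclitaxel-sensitive KB-3-1 cells and in KB-8-5 and KB-V1 cells, which express moderate and high P-glycoprotein respectively. Result is the average IC50 (nM) ± SEM; SEM is omitted where it is below 10% of the average.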
# [3] = test system: Mus musculus; experiment: Minimum tolerated dose was evaluated in lox melanoma human tumor graft model in athymic mice when administered intravenously
# [4] = test system: KB; experiment: Concentration required to inhibit tumor cell growth in KB-V1 cells; assay type: functional, cell-based; settings: Homo sapiens; procedure, shortened: as §1
# [5] = test system: Mus musculus; experiment: Minimum effective dose was evaluated in lox melanoma human tumor graft model in athymic mice when administered intravenously; settings: iv, read-out: MED
# [6] = test system: KB; experiment: Concentration required to inhibit tumor cell growth in KB-8-5 cells; assay type: functional, cell-based, Homo sapiens; settings: Homo sapiens, KB; procedure, shortened: as §1
# [7] = test system: NCI-H1299; experiment: Inhibitory concentration against NCI-H1299 cells was evaluated; assay type: functional, cell-based; settings: Homo sapiens
# Procedure, shortened: (§2)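 Cytotoxicity panel covered tumor lines differing in P-glycoprotein expression. Lox melanoma and KM20 have none; NCI-H1299, HCT-15 and S1 express it. Result is the average IC50 (nM) ± SEM.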
# [8] = test system: LOX IMVI; experiment: Inhibitory concentration against Lox melanoma cells; assay type: functional, cell-based; settings: Homo sapiens; procedure, shortened: as §2
# [9] = Inhibitory concentration against KM20 cells was evaluated; assay type: functional, cell-based, Homo sapiens; procedure, shortened: as §2
# [10] = test system: HCT-15; experiment: Inhibitory concentration against HCT-15 cells was evaluated; assay type: functional, cell-based; settings: Homo sapiens; procedure, shortened: as §2
# [11] = molecular target: T1, Tubulin beta-1 chain; experiment: Binding affinity towards tubulin
# [12] = Inhibitory concentration against S1 cells was evaluated; assay type: functional, cell-based; procedure, shortened: as §2
# T1 sequence (Q9H4B7 whole entry): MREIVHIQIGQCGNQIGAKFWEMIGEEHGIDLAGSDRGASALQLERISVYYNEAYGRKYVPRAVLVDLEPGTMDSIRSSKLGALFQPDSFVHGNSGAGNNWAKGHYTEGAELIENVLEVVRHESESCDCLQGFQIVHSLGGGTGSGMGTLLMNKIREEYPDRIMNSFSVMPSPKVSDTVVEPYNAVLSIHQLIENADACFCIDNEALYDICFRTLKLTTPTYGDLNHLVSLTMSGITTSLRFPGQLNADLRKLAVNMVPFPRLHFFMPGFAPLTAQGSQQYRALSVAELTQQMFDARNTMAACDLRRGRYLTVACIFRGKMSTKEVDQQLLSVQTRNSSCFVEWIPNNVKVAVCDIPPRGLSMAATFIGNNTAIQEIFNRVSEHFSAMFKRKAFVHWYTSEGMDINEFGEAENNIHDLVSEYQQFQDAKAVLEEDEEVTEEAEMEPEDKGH
SMILES,inhibition [1] [%],IC50 [2] [nM],MTD [3] [mg/kg],IC50 [4] [nM],minimal effective dose [5] [mg/kg],IC50 [6] [nM],IC50 [7] [nM],IC50 [8] [nM],IC50 [9] [nM],IC50 [10] [nM],Kd [11] [nM],IC50 [12] [nM]
CN[C@H](C(=O)N[C@H](C(=O)N(C)[C@H](/C=C(\C)C(=O)O)C(C)C)C(C)C)C(C)(C)c1ccccc1,78,5.2,>3,288,0.7,11,–,–,–,–,–,–
CC/C(=C\[C@H](C(C)C)N(C)C(=O)[C@@H](NC(=O)[C@@H](NC)C(C)(C)c1ccccc1)C(C)(C)C)C(=O)O,83,5.4,–,513,2,14,19.3,6.3,6.6,20.8,–,–
C/C(=C\[C@H](C(C)C)N(C)C(=O)[C@@H](NC(=O)[C@@H](N(C)CCO)C(C)(C)c1ccccc1)C(C)(C)C)C(=O)O,72,45,–,> 3000,–,62,–,–,–,–,1000,–
CCCC[C@@H](/C=C(\C)C(=O)O)N(C)C(=O)[C@@H](NC(=O)[C@@H](NC)C(C)(C)c1ccccc1)C(C)(C)C,52,36,–,> 3000,–,78,268,–,53,–,–,–
CCOC(=O)/C(C)=C/[C@H](C(C)C)N(C)C(=O)[C@@H](NC(=O)[C@@H](NC)C(C)(C)c1ccccc1)C(C)(C)C,97,34,–,1870,0.4,499,100,13.9,–,575,4000,–
CN[C@H](C(=O)N[C@H](C(=O)N(C)[C@H](C[C@@H](C)C(=O)O)C(C)C)C(C)(C)C)C(C)(C)c1ccccc1,99,8.5,–,1320,–,19.1,–,–,–,–,4000,–
CNC(=O)/C(C)=C/[C@H](C(C)C)N(C)C(=O)[C@@H](NC(=O)[C@@H](NC)C(C)(C)c1ccccc1)C(C)(C)C,78,68,–,1590,–,129,90,–,–,25.5,–,657
CC[C@@H](C(=O)N[C@H](C(=O)N(C)[C@H](/C=C(\C)C(=O)O)C(C)C)C(C)(C)C)C(C)(C)c1ccccc1,54,912,–,5250,–,1200,–,–,–,–,–,–
CN[C@H](C(=O)N[C@H](C(=O)N(C)[C@H](/C=C(\C)C(=O)O)C(C)C)C(C)(C)SC)C(C)(C)c1ccccc1,76,2.7,–,303,0.5,7.1,15.8,3,6,18.6,700,–
C/C(=C\[C@H](C(C)C)N(C)C(=O)[C@@H](NC(=O)[C@@H](Cc1ccccc1)C(C)(C)c1ccccc1)C(C)(C)C)C(=O)O,46,1690,–,> 6000,–,2240,–,–,–,–,–,–
C/C(=C\[C@H](C(C)C)N(C)C(=O)[C@@H](NC(=O)[C@H](C(C)(C)c1ccccc1)S(C)(=O)=O)C(C)(C)C)C(=O)O,80,1750,–,> 3000,–,2110,–,–,–,–,–,–
CN[C@H](C(=O)N[C@H](C(=O)N(C)[C@H](/C=C(\C)C(N)=O)C(C)C)C(C)(C)C)C(C)(C)c1ccccc1,72,65,–,> 3000,–,162,–,–,–,–,–,–
CN[C@H](C(=O)N[C@H](C(=O)N(C)[C@H](/C=C(\C)C(=O)N1CCN(Cc2ccccc2)CC1)C(C)C)C(C)(C)C)C(C)(C)c1ccccc1,29,15,–,366,–,22,–,–,–,–,–,–
"CN[C@H](C(=O)N[C@H](C(=O)N(C)[C@@H](/C=C(\C)C(=O)O)C(C)C)C(C)(C)C)C(C)(C)c1ccccc1 (single isomer, unassigned)",0,605,–,> 3000,–,1650,–,–,–,–,–,–
CN[C@H](C(=O)N[C@H](C(=O)N(C)[C@H](/C=C(\C)C(=O)N1CCOCC1)C(C)C)C(C)(C)C)C(C)(C)c1ccccc1,69,42,–,1190,3,75,–,–,–,–,–,–
CCCCCCCCOC(=O)/C(C)=C/[C@H](C(C)C)N(C)C(=O)[C@@H](NC(=O)[C@@H](NC)C(C)(C)c1ccccc1)C(C)(C)C,26,150,–,> 3000,–,1630,–,–,–,–,–,–
CN[C@H](C(=O)N[C@@H](C(=O)N(C)[C@H](/C=C(\C)C(=O)O)C(C)C)C(C)(C)C)C(C)(C)c1ccccc1,1,> 3000,–,> 3000,–,> 3000,–,–,–,–,–,–
CN[C@H](C(=O)N[C@H](C(=O)N(C)[C@H](/C=C(\C)C(=O)O)C(C)C)C(C)(C)C)C(C)(C)O,40,151,–,> 3000,–,293,–,–,–,–,–,–
C/C(=C\[C@H](C(C)C)N(C)C(=O)[C@@H](NC(=O)[C@@H](N(C)C)C(C)(C)c1ccccc1)C(C)(C)C)C(=O)O,93,1.6,–,116,1,3.7,–,–,–,–,–,–
CN[C@H](C(=O)N[C@H](C(=O)N(C)[C@H](/C=C(\C)C(=O)O)C(C)C)C(C)(C)C)C(C)(C)C1CCCCC1,93,3.9,–,155,1,5.7,–,–,–,–,1200,–
CN[C@H](C(=O)N[C@H](C(=O)N(C)[C@H](/C=C(\C)C(=O)O)C(C)C)C(C)(C)C)[C@@H](C)c1ccccc1,84,207,–,> 3000,–,414,–,–,–,–,–,–
C=CC[C@@H](C(=O)N[C@H](C(=O)N(C)[C@H](/C=C(\C)C(=O)O)C(C)C)C(C)(C)C)C(C)(C)c1ccccc1,63,1150,–,> 6000,–,1200,–,–,–,–,–,–
C/C(=C\[C@H](C(C)C)N(C)C(=O)[C@@H](NC(=O)[C@@H](NCc1ccccc1)C(C)(C)c1ccccc1)C(C)(C)C)C(=O)O,55,1790,–,> 3000,–,1880,–,–,–,–,–,–
CN[C@H](C(=O)N[C@H](C(=O)N(C)[C@H](/C=C(\C)C(=O)N1CCN(C)CC1)C(C)C)C(C)(C)C)C(C)(C)c1ccccc1,69,33,15,2330,3,60,–,–,–,–,–,–
CN[C@H](C(=O)N[C@H](C(=O)N(C)[C@H](C[C@H](C)C(=O)O)C(C)C)C(C)(C)C)C(C)(C)c1ccccc1,74,48,–,> 3000,–,69,–,–,–,–,–,–
CS[C@H](C(=O)N[C@H](C(=O)N(C)[C@H](/C=C(\C)C(=O)O)C(C)C)C(C)(C)C)C(C)(C)c1ccccc1,79,691,–,> 6000,–,1150,–,–,–,–,–,–
CN[C@H](C(=O)N[C@H](C(=O)N[C@H](/C=C(\C)C(=O)O)C(C)C)C(C)(C)C)C(C)(C)c1ccccc1,79,43,–,> 3000,–,130,54,23,–,204,–,–
CN[C@H](C(=O)N[C@H](C(=O)N(C)[C@H](/C=C(\C)C(=O)O)C(C)C)C(C)(C)C)C1(c2ccccc2)CCCC1,77,59,–,2660,–,63,–,–,–,–,–,–
